Laboratory results published in ChEMBL document CHEMBL1153974, “Piperidinyl-2-phenethylamino inhibitors of DPP-IV for the treatment of type 2 diabetes” (Bioorg Med Chem Lett, 2009).

Columns and labels:
Dipeptidyl peptidase 4 = Dipeptidyl peptidase 4 (Homo sapiens, UniProt P27487); test: Inhibition of human DPP4
Rattus norvegicus = test: Inhibition of DPP4 in rat plasma at 5 mg/kg, po assessed as time required to inhibit 50% by PK/PD analysis; assay type: functional
Dipeptidyl peptidase 2 = Dipeptidyl peptidase 2 (Homo sapiens, UniProt Q9UHL4); test: Inhibition of human DPP2
[1] = Half life dog at 1 mg/kg, iv; assay type: ADME, organism-based, Canis lupus familiaris; design: dose 1 mg/kg, route intravenous; conditions: in vivo
[2] = Clearance in human plasma at 15 mg; assay type: ADME, organism-based
Outline: (§1)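 Human values projected from rat and dog ADME data by modeling; predicted plasma concentration–time profiles generated at varying doses.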

[3] = Bioavailability in human at 15 mg; assay type: ADME, organism-based; conditions: in vivo; outline: as §1
[4] = Clearance in dog plasma at 1 mg/kg, iv and 1 mg/kg, po; assay type: ADME, organism-based, Canis lupus familiaris
[5] = Half life in human at 15 mg; assay type: ADME, organism-based; conditions: in vivo; outline: as §1
[6] = Volume of distribution at steady state in dog at 1 mg/kg, iv; assay type: ADME, organism-based, Canis lupus familiaris; design: dose 1 mg/kg, route intravenous; conditions: in vivo, read-out: Vdss
[7] = Bioavailability in dog at 1 mg/kg, iv and 1 mg/kg, po; assay type: ADME, organism-based, Canis lupus familiaris; conditions: in vivo
[8] = Volume of distribution at steady state in rat at 1 mg/kg, iv; assay type: ADME, organism-based; design: dose 1 mg/kg, route intravenous; conditions: in vivo, read-out: Vdss
[9] = Half life in rat at 1 mg/kg, iv; assay type: ADME, organism-based; design: dose 1 mg/kg, route intravenous; conditions: in vivo
[10] = Volume of distribution at steady state in human at 15 mg; assay type: ADME, organism-based; conditions: in vivo, read-out: Vdss; outline: as §1
[11] = Clearance in rat plasma at 1 mg/kg, iv and 5 mg/kg, po; assay type: ADME, organism-based
[12] = Bioavailability in rat at 1 mg/kg, iv and 5 mg/kg, po; assay type: ADME, organism-based; conditions: in vivo
[13] = molecular target: Voltage-gated inwardly rectifying potassium channel KCNH2 (Homo sapiens, UniProt Q12809); test: Inhibition of human ERG by patch-clamp assay
Voltage-gated inwardly rectifying potassium channel KCNH2, sequence (Q12809 whole entry): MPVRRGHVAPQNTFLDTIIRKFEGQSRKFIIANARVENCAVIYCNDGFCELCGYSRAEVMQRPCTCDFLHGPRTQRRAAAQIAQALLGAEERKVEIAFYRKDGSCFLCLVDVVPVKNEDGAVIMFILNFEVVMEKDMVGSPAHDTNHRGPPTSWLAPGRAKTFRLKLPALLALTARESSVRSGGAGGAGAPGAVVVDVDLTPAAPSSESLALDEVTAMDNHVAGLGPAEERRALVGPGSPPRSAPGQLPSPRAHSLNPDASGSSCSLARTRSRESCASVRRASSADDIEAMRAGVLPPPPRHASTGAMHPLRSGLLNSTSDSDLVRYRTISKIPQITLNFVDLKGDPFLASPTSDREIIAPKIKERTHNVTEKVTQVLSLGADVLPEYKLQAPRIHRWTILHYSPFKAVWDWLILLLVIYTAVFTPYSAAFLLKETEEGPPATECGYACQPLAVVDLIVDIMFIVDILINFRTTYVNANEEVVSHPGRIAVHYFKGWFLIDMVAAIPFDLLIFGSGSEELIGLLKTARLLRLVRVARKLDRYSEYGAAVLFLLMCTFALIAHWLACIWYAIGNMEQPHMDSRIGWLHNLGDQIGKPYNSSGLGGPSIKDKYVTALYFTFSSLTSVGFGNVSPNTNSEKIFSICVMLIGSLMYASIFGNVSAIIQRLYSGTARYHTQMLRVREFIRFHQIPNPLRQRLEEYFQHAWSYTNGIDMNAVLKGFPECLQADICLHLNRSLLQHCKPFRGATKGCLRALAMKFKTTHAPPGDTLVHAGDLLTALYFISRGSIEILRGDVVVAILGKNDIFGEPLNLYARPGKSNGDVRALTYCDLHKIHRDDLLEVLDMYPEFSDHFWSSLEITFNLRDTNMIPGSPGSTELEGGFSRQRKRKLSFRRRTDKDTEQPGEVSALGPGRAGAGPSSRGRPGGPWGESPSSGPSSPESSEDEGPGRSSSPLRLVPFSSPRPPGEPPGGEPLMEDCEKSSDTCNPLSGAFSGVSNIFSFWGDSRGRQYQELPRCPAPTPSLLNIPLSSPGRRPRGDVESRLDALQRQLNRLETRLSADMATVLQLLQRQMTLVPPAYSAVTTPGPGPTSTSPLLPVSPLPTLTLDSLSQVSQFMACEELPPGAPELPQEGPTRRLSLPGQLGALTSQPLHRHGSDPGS

Dipeptidyl peptidase 4, sequence (P27487 whole entry): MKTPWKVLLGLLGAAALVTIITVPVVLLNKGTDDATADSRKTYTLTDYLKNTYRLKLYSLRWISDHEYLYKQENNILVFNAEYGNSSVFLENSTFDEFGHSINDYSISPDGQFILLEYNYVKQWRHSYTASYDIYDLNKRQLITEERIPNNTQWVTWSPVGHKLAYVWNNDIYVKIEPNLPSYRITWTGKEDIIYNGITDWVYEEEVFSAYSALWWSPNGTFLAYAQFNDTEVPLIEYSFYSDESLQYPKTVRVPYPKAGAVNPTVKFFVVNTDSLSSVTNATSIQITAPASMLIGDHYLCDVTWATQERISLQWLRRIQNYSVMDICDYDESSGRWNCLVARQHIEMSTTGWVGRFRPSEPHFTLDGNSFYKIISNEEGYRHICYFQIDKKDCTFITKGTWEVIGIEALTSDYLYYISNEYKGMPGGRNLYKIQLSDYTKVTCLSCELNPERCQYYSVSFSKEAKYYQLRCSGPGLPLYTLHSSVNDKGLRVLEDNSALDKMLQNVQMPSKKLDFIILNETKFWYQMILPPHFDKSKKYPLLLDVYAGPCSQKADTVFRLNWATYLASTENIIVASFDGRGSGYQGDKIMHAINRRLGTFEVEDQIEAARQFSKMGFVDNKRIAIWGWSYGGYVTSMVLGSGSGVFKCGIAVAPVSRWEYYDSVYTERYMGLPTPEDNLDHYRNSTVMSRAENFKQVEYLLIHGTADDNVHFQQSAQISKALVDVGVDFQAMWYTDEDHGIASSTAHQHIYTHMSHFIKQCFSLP

Fc1cc(F)c(C[C@@H]2CCCCN2)cc1F
IC50 (Dipeptidyl peptidase 4): > 30 µM

NCCc1cc(F)c(F)cc1F
IC50 (Dipeptidyl peptidase 4): > 30 µM

Cc1cc2ncc(C(=O)N3CCC([C@H](N)Cc4cc(F)c(F)cc4F)CC3)c(C)n2n1
Activity (Rattus norvegicus): >20 h | IC50 (Dipeptidyl peptidase 2): 16.8 µM | half-life [1]: 3.71 h | clearance [2]: 3.4 mL/min/kg | bioavailability [3]: 70% | clearance [4]: 12.9 mL/min/kg | half-life [5]: 3.5 h | Vd [6]: 2.2 L/kg | bioavailability [7]: 52% | Vd [8]: 2.2 L/kg | half-life [9]: 5.09 h | Vd [10]: 1 L/kg | clearance [11]: 18 mL/min/kg | bioavailability [12]: 70%

Cc1ncc(C)c(C(=O)N2CCC([C@H](N)Cc3cc(F)c(F)cc3F)CC2)n1
Activity (Rattus norvegicus): 8 h | IC50 (Dipeptidyl peptidase 2): > 30 µM | IC50 [13]: 85 µM

Cc1nccnc1C(=O)N1CCC([C@H](N)Cc2cc(F)c(F)cc2F)CC1
Activity (Rattus norvegicus): 12 h | IC50 (Dipeptidyl peptidase 2): > 30 µM | IC50 [13]: 55 µM

N[C@H](Cc1cc(F)c(F)cc1F)C1CCN(C(=O)c2cnc3ncccn23)CC1
Activity (Rattus norvegicus): >24 h | IC50 (Dipeptidyl peptidase 2): 10.8 µM

N[C@H](Cc1cc(F)c(F)cc1F)C1CCN(C(=O)c2ccc(F)cc2F)CC1
IC50 (Dipeptidyl peptidase 2): 11.1 µM

N[C@H](Cc1cc(F)c(F)cc1F)C1CCN(C(=O)c2cc3ccccc3cn2)CC1
IC50 (Dipeptidyl peptidase 2): 10.2 µM

N[C@H](Cc1cc(F)c(F)cc1F)CC1CCCCC1
IC50 (Dipeptidyl peptidase 4): > 30 µM

Nc1nccnc1C(=O)N1CCC([C@H](N)Cc2cc(F)c(F)cc2F)CC1
IC50 (Dipeptidyl peptidase 2): 9.11 µM
